# pCIP destab: p/CIP-EGFP fusion destabilizers, primary screen, fluorescence, F442A cells; 16 h; decrease of EGFP signal, % at 10 µM; AID 1984, 2009; Q05BA5; actives 0.01% (n = 290,000);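 active means EGFP signal decrease of at least 30% at 10 µM or well 3 SD below plate mean, unless failing retest; inactive means the rest, including hits failing retest or dose response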
# Runt-CBFb FRET: inhibitors of RUNX1 Runt–CBFb binding, primary screen, biochemical, FRET, Cerulean-Runt, Venus-CBFb, uHTS. AID 1496, 2009. Runt-related transcription factor 1 (Homo sapiens) + Core-binding factor subunit beta …. actives 0.46% (n = 220,000). Cerulean-Runt/Venus-CBFb FRET ratio 530/480, 1 h. inhibition, % at 20 µM;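 active means inhibition over about 50% at 20 µM in the single-dose screen, limit read from the data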;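 further: 0% = DMSO wells and 100% = excess unlabeled CBFb competitor control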
# Target sequence (Q01196 whole entry, looked up): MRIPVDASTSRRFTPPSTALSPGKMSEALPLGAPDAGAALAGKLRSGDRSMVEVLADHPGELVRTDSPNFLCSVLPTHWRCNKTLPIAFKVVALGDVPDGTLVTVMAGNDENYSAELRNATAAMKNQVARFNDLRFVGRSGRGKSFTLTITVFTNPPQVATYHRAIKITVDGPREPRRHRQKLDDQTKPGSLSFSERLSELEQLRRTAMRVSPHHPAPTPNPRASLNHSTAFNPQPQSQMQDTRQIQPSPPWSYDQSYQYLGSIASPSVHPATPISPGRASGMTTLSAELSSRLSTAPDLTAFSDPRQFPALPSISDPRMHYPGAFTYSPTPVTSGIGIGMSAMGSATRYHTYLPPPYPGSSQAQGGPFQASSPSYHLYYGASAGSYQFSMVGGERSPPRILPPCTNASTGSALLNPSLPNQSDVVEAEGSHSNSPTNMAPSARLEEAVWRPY
# Target sequence (Q13951 whole entry, looked up): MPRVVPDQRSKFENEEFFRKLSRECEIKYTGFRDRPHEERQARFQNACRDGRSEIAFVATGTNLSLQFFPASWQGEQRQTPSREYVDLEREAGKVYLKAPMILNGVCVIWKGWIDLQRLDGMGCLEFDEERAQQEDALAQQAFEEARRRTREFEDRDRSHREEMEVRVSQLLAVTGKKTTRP
#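 Buffer or medium: Tris pH 7.5 buffer with BSA. Assay system: Cerulean-labeled Runt domain protein. Amount: each fluorescent fusion protein 100 nM. Read-out basis: loss of energy transfer signal. Incubation: 1 h compound exposure, room temperature. Probe or stimulus: Venus-CBFb binding partner, 100 nM. Detection: FRET, excitation 422 nm, emission at 530 and 480 nm.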
# RanGTP-Imp inh: inhibitors of RanGTP-importin-beta interaction, primary screen, biochemical, FRET, CFP-Ran, YFP-importin-beta, homogeneous. Ran GTPase (GTP-bound) - importin-beta complex. cell-free CFP-Ran/YFP-importin-beta FRET ratio. inhibition, % (no concentration beside the values). actives 1.1% (n = 300,000). AID 2216, 2009;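 active means more than half of the replicate wells show a fall in the fluorescence ratio signal beyond about 16%, limit read from the data, passing the limit was not always enough; inconclusive means exactly half of the replicate wells pass the set limit; inactive means fewer than half of replicates pass the limit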;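 further: 0% = DMSO wells and 100% = Ran loaded with GDP instead of GTP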
# DSG3 Ab inh: inhibitors of pemphigus antibody binding to DSG3, primary screen, biochemical, bead-based, flow cytometry, scFv-GFP; actives 0.48% (n = 310,000); DSG3-coupled beads, scFv-anti-DSG3-GFP binding; hits give low values; binding (percent of control), % at 10 µM; Desmoglein-3 (Homo sapiens), P32926;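 active means binding more than 3 SD below its plate's average and above zero; inconclusive means below that plate limit but binding exactly zero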;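 further: hits lower antibody fragment binding to DSG3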
# Runt-SMMHC FRET: inhibitors of RUNX1 Runt–CBFb-SMMHC binding, primary screen, biochemical, FRET, Cerulean-Runt, Venus-CBFb-SMMHC, uHTS; Runt-related transcription factor 1 (Homo sapiens) + Core-binding factor subunit beta …; Cerulean-Runt/Venus-CBFb-SMMHC FRET ratio 530/480, 1 h; inhibition, % at 20 µM; actives 0.74% (n = 220,000); AID 1434, 2008;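 active means mean inhibition across duplicate retests at 20 µM reaching about 50%, limit read from the data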;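 further: 0% = DMSO wells and 100% = wells with excess untagged CBFb-SMMHC; inhibitors lower the FRET ratio by blocking Runt binding to CBFb-SMMHC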
# Hck-Nef inh: inhibitors of Nef-activated human Hck kinase, primary screen, biochemical, Z-Lyte FRET, 384-well, Hck-YEEI; Tyrosine-protein kinase HCK (Homo sapiens), P08631; Recombinant Hck-YEEI plus Nef, Z-Lyte FRET kinase assay; actives 0.68% (n = 220,000); inhibition, % at 20 µM;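 active means Hck-Nef kinase inhibition above about 50%, limit read from the data; inactive means inhibition below that limit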;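 further: 0% = DMSO with Hck plus Nef and 100% = Hck alone without Nef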
# An asterisk follows results filed as active; ? = inconclusive; · = not tested or not shown. Most compounds without a hit are left out; they make up all but 2.1% or so of the library.
SMILES,pCIP destab,Runt-CBFb FRET,RanGTP-Imp inh,DSG3 Ab inh,Runt-SMMHC FRET,Hck-Nef inh
CCCn1nc(C(=O)Oc2ccc3c(C)cc(=O)oc3c2)c2ccccc2c1=O,-10.3,43.0,6.5,105.6,88.4*,15.7
COc1ccc(N2C3=C(CC4=C2CC(C)(C)CC4=O)C(=O)CC(C)(C)C3)cc1,5.9,4.9,0.9,95.6,5.8,4.6
N=c1c(C(=O)NCC2CCCO2)cc2c(=O)n3ccccc3nc2n1Cc1ccc(Cl)cc1 (configuration not stated),7.8,·,179.8*,129.7,·,·
C[C@H](CO)N1C[C@H](C)[C@@H](CN(C)Cc2ccccc2)OCc2cnnn2CCCC1=O,·,·,·,91.4*,·,·
CC1=C(C(=O)OCC2CCCO2)C(c2ccncc2)C2=C(CC(C)(C)CC2=O)N1 (configuration not stated),-9.5,42.3,?,93.6,86.3*,26.7
O=C(Cn1cnc2ccccc2c1=O)c1ccc(OC(F)F)cc1,-6.5,·,-20.4,38.6*,·,·
Cc1cc2c(c(=O)n1CCCn1ccnc1)C(c1ccco1)C(C#N)=C(N)O2 (configuration not stated),-13.7,46.1,5.3,102.0,107.9*,-0.6
COc1ccccc1C(=O)N/N=C(\C)c1ccc(NC(=O)C2CC2)cc1,-20.6,13.0,0.0,2.4*,2.2,2.7
CC1(C)CC(=O)C2=C(C1)OC(=O)CC2c1cccs1 (configuration not stated),-2.6,0.9,3.6,98.4,-1.3,17.5
CN1CC=C2C(C#N)=C(N)C(C#N)(C#N)C(c3ccsc3)C2C1 (configuration not stated),-20.2,66.1*,65.3*,100.2,80.4*,12.2
CCS(=O)(=O)N1Cc2ccccc2CC1C(=O)Nc1ccc(F)cc1 (configuration not stated),-19.6,2.1,1.1,98.9,80.2*,-1.8
CC(=O)N1c2ccc(S(=O)(=O)N3CCC(C(=O)NCc4ccc(N(C)C)cc4)CC3)cc2CC1C (configuration not stated),-9.0,·,66.7*,104.5,·,·
Cc1n[nH]c(=S)n(NC(=O)/C=C/C(=O)Nn2c(=S)[nH]nc(C)c2=O)c1=O,3.4,14.5,0.8,36.1*,11.6,28.2
N#CC1=C(N)Oc2cc(N)ccc2C1c1ccc(Cl)cc1 (configuration not stated),4.2,·,60.9*,93.1,·,·
Nc1ncc(Br)cc1S(=O)(=O)Nc1cc(C(F)(F)F)cc(C(F)(F)F)c1,-1.1,·,-3.2,95.5,·,·
CCOC(=O)N1CC=C2C(C#N)=C(N)C(C#N)(C#N)[C@H](c3ccsc3)[C@H]2C1,-15.2,-1.4,9.5,96.8,-5.0,2.6
COC(=O)Cc1c(C)c2ccc(OC(=O)c3ccco3)cc2oc1=O,-4.7,16.6,1.4,·,31.5,102.4*
CC(=O)Nc1ccc(S(=O)(=O)Nc2cccc(NC(=O)c3ccco3)c2)cc1,10.1,1.6,-6.1,100.2,-1.7,-13.3
O=C1NN(c2ccc(Br)cc2)C(=O)/C1=C\c1ccc(O)cc1O,0.4,·,142.0*,107.9,·,·
CC(OC(=O)CNC(=O)c1sc2ccccc2c1Cl)C(=O)NC1(C#N)CCCCC1 (configuration not stated),·,·,·,100.4,·,·
O=c1cc(-c2ccc(O)cc2)oc2c(O)c(O)c(O)c(O)c12,2.6,24.2,·,58.2*,-2.5,25.7
Cc1ccn(CCC(=O)O)n1,3.5,2.5,-1.0,106.2,-1.8,-1.7
COc1ccccc1/C=N/n1c(N)c(C(=O)NC2CCCCC2)c2nc3ccccc3nc21,-10.0,-1.3,·,·,-4.5,11.4
CC(=O)c1c(C)[nH]c(C(=O)NCc2ccc(Cl)cc2)c1C,·,·,·,86.8*,·,·
COc1ccc(C2C(C#N)=C(N)Oc3cccc(O)c32)cc1 (configuration not stated),0.1,·,51.3*,100.5,·,·
SMILES,pCIP destab,Runt-CBFb FRET,RanGTP-Imp inh,DSG3 Ab inh,Runt-SMMHC FRET,Hck-Nef inh
O=C1C=C(O)c2c(O)cc(O)c(O)c2C1=O,·,·,?,78.8*,·,·
O=C(/C=C/Nc1nccs1)C(F)(F)Cl,-4.4,44.7,-3.9,101.0,70.9*,-1.4
C=CCNC(=O)NC(=O)CN1C(=O)NC(c2ccccc2)(c2ccccc2)C1=O,-8.0,·,1.0,103.0,·,·
COc1ccc(C2CC(=O)N3CN(Cc4ccco4)CSC3=C2C#N)cc1 (configuration not stated),-7.6,29.2,3.7,98.5,24.9,-1.1
CCOC(=O)c1c(N2C(=O)CC(Sc3ccccc3C(=O)O)C2=O)sc2c1CCCC2 (configuration not stated),5.6,28.3,12.2,102.4,15.2,26.9
CCc1cc(C(=O)N2CCN(S(=O)(=O)c3ccccc3F)CC2)sc1C,·,·,·,97.9,·,·
Cn1c(C(=O)N2CCN(c3ccc([N+](=O)[O-])cc3)CC2)cc2c(=O)[nH]c3ccccc3c21,-7.6,-4.1,0.4,71.6*,-13.1,24.1
COc1ccccc1CNC(=O)COC(=O)c1cccc(S(=O)(=O)N2CCOCC2)c1,·,·,-2.5,102.0,·,·
OCCN1CN=C(Nc2nc3ccccc3s2)NC1,-11.5,0.9,2.6,102.5,-1.8,9.3
COc1ccccc1Cn1c(SCC(N)=O)nc2c(oc3ccccc32)c1=O,-18.7,-0.8,·,83.4,-1.0,19.0
Cc1ccc(-n2cnc3cc(NCc4cccs4)ccc32)cc1,-16.1,4.8,19.1*,106.2,12.0,-0.9
CC1CCN(C(=O)Cn2nnc(-c3ccc(N)cc3)n2)CC1,-2.1,·,1.8,106.3,·,·
CC1(C)CC(NNCCC#N)=CC(=[N+]2CCCC2)C1,-9.8,3.1,18.5*,108.2,1.7,-7.0
O=C(/C=C/c1c[nH]c2ccccc12)c1cccc2ccccc12,3.7,19.5,16.8*,80.4,7.7,-0.7
CC[C@]12C(=O)N(C)C[C@H]([C@@H]3C(=O)N(C)C(=O)[C@@H]31)N2C(=O)c1ccc(Cl)cc1,·,·,·,97.9,·,·

# Bioassay records from PubChem.
